Measurements as given in ChEMBL document CHEMBL3751721, “Development of acridine derivatives as selective Mycobacterium tuberculosis DNA gyrase inhibitors” (Bioorg Med Chem, 2016).
Values after ≈ are worked out from the molar mass of the structure shown. Active and inactive are the calls of the source. The rule behind the calls is not given here.

Tests used:
[1] = molecular target: DNA gyrase (Staphylococcus aureus) (UniProt P0A0K8+P20831); test: Inhibition of Staphylococcus aureus DNA gyrase assessed as inhibition of DNA supercoiling; format: protein-complex assay
[2] = Cytotoxicity against mouse RAW264.7 cells assessed as inhibition of cell growth at 50 uM after 72 hrs by MTT assay; format: cell-based
How it was run: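 RAW 264.7 mouse macrophages exposed to compound at 50 µM for 72 h. Viability read by MTT conversion to formazan, reported as percent inhibition.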

[3] = molecular target: DNA gyrase (Pseudomonas aeruginosa) (UniProt P48372+Q9I7C2); test: Inhibition of Pseudomonas aeruginosa DNA gyrase assessed as inhibition of DNA supercoiling; format: protein-complex assay
[4] = system: Mycobacterium tuberculosis; test: Antimicrobial activity against Mycobacterium tuberculosis H37Rv ATCC 27294 after 28 days by alamar blue assay; format: functional; settings: H37Rv ATCC 27294, 672 h
[5] = molecular target: DNA gyrase subunit A/DNA gyrase subunit B (Mycobacterium tuberculosis (strain ATCC 25618 / H37Rv), UniProt P9WG45+P9WG47); test: Inhibition of Mycobacterium tuberculosis DNA gyrase assessed as inhibition of DNA supercoiling after 30 mins by electrophoresis
[6] = system: Escherichia coli; test: Inhibition of Escherichia coli DNA gyrase assessed as inhibition of DNA supercoiling
[7] = system: Mycobacterium tuberculosis; test: Inhibition of Mycobacterium tuberculosis DNA topoisomerase 1 assessed as DNA relaxation at 50 uM
[8] = molecular target: DNA gyrase subunit B (Mycobacterium smegmatis) (UniProt P0C559); test: Inhibition of Mycobacterium smegmatis GyrB by ATPase assay; settings: Mycolicibacterium smegmatis
[9] = Toxicity in zebrafish embryo assessed as atrio-ventricular ratio at 30 uM; design: species or system Danio rerio; settings: in vivo
How it was run: (§1)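 Zebrafish embryos from 2 female:3 male breeding, raised in E3 medium at 28 °C. Compound given at 1 to 30 µM in 0.1% DMSO vehicle, 20 µM terfenadine as reference, 4 h incubation. Embryos treated with tricaine, then 30 beats timed per atrium and ventricle. Rate = 1800/time(s) beats/min; AV ratio derived from these counts.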

[10] = Toxicity in zebrafish embryo assessed as heart rate at 30 uM; design: species or system Danio rerio; settings: in vivo; how it was run: as §1
[11] = Inhibition of zebrafish ERG at 1 to 30 uM; design: species or system Danio rerio; how it was run: as §1
[12] = Inhibition of Mycobacterium tuberculosis DNA topoisomerase 1

Sequence of DNA gyrase subunit B (Mycobacterium smegmatis) (P0C559 2-675 limits assumed): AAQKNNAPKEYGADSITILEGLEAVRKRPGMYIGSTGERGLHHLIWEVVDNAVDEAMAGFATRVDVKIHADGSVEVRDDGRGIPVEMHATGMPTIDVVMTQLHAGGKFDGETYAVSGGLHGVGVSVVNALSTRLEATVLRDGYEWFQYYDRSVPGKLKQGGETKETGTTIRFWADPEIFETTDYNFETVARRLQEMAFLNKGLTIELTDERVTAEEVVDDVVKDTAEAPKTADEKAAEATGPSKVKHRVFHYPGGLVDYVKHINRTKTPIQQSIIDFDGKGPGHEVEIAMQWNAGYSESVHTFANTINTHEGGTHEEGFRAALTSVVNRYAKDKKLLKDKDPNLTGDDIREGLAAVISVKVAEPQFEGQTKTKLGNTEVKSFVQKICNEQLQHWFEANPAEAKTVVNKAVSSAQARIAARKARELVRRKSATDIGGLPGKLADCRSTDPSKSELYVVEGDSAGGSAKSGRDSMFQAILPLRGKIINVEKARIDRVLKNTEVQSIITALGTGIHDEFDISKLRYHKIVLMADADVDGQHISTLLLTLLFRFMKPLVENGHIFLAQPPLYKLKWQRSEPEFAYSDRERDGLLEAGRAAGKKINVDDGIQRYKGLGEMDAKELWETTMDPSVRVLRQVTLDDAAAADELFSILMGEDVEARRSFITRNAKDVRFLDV
Sequence of DNA gyrase (Staphylococcus aureus) (P0A0K8 2-644 limits assumed): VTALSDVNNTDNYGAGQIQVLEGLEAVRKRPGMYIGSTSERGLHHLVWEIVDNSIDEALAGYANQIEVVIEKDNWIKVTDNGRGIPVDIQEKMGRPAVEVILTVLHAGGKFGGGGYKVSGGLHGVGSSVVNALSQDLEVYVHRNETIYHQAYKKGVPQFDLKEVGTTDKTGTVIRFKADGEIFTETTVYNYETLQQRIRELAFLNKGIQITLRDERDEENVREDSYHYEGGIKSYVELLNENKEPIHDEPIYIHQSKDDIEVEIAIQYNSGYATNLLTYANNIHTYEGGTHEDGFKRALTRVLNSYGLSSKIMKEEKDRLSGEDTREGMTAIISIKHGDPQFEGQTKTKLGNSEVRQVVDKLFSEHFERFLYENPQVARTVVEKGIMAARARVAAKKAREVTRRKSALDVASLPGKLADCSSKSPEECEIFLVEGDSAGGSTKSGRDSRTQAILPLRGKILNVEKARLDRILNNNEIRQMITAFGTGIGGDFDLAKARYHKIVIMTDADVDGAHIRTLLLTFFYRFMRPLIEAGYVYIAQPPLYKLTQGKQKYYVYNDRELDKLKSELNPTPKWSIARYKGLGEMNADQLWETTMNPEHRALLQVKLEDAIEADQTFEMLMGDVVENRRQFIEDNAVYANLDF
Sequence of DNA gyrase (Staphylococcus aureus) (P20831 whole entry partner): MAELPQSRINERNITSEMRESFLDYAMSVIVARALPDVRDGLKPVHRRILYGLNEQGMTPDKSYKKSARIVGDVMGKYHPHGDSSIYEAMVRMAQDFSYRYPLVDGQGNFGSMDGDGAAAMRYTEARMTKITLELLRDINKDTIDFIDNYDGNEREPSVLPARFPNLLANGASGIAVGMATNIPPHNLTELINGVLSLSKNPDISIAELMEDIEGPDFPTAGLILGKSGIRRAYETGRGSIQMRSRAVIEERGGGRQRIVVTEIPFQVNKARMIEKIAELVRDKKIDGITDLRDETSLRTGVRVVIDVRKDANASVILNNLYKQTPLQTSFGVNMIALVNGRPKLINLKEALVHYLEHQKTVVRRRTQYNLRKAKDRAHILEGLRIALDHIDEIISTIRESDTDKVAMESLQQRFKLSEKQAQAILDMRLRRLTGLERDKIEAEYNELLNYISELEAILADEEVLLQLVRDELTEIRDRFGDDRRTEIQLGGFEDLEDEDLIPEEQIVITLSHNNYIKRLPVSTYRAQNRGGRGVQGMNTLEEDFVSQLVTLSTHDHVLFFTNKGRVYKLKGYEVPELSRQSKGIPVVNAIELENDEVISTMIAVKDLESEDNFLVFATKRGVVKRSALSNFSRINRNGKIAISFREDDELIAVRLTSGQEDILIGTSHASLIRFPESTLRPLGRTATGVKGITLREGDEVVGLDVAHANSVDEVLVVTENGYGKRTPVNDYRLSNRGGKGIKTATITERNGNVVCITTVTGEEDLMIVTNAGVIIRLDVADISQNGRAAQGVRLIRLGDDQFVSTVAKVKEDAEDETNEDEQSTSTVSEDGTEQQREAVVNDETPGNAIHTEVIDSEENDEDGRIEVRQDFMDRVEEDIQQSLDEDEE
Sequence of DNA gyrase subunit A/DNA gyrase subunit B (P9WG45 whole entry): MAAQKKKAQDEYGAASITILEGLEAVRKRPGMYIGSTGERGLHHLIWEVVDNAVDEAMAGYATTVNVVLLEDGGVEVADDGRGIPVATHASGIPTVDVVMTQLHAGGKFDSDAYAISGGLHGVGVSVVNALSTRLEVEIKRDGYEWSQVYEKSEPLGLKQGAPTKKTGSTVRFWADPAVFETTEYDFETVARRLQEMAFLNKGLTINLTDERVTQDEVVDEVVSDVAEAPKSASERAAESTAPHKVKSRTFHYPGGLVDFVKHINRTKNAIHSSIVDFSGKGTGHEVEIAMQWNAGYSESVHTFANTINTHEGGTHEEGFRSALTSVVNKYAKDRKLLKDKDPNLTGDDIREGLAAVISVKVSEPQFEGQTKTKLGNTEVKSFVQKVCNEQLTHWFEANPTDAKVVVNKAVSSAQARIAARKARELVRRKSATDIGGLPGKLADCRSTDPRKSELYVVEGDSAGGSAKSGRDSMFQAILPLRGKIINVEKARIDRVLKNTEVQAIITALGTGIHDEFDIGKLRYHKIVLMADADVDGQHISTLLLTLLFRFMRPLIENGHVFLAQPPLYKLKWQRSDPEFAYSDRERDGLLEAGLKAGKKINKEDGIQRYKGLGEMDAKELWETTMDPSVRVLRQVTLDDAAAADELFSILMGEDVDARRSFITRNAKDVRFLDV
Sequence of DNA gyrase subunit A/DNA gyrase subunit B (P9WG47 whole entry): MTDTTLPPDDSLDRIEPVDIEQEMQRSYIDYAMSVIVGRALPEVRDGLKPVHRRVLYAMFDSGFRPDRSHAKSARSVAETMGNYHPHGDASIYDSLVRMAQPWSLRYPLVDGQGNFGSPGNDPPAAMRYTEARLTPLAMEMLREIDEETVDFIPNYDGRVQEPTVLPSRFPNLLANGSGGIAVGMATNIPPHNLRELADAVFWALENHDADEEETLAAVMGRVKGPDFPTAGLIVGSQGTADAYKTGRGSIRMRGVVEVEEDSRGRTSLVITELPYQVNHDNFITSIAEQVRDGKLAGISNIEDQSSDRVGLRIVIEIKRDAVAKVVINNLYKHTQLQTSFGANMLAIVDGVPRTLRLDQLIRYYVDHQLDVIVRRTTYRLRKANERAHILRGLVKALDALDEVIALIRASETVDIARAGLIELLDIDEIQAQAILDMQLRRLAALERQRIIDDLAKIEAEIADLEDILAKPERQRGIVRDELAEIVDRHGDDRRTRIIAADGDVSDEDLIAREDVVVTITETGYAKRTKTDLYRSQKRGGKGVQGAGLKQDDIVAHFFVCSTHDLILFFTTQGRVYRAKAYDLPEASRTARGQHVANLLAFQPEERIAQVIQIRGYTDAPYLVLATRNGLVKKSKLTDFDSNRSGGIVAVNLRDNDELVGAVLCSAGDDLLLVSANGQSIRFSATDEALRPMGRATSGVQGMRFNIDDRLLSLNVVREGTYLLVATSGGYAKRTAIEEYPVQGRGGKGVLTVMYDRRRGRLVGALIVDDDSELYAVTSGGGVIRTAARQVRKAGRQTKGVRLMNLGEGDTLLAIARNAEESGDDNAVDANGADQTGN

| Structure (SMILES) | inhibition [1] | inhibition at 72 h, 50 µM [2] [%] | inhibition [3] | MIC [4] [µM] | IC50 [5] [µM] | inhibition [6] | inhibition [7] | inhibition [8] | Activity [9] | Activity [10] | inhibition (INH) [11] | IC50 [12] [µM] |
| --- | --- | --- | --- | --- | --- | --- | --- | --- | --- | --- | --- | --- |
| O=[N+]([O-])c1ccc(S(=O)(=O)Nc2ccc(Nc3c4ccccc4nc4ccccc34)cc2)cc1 | inactive | 34.1 | inactive | 24.6 (≈ 11.6 µg/mL) | 22.4 | inactive | inactive | inactive | – | – | – | – |
| S=C(Nc1ccc(Cl)cc1)Nc1ccc(Nc2c3ccccc3nc3ccc(Cl)cc23)cc1 | inactive | 6.7 | inactive | > 51.1 | 31.5 | inactive | inactive | inactive | – | – | – | – |
| Cc1ccc2nc3ccccc3c(Nc3ccc(NS(=O)(=O)c4ccc(Cl)cc4)cc3)c2c1 | inactive | 11.8 | inactive | 6.59 (≈ 3.12 µg/mL) | 5.21 | inactive | inactive | inactive | Non-toxic | Non-toxic | Not Active | – |
| S=C(Nc1ccccc1)Nc1ccc(Nc2c3ccccc3nc3ccc(Cl)cc23)cc1 | inactive | 11.7 | inactive | 27.5 (≈ 12.5 µg/mL) | 29.3 | inactive | inactive | inactive | – | – | – | – |
| O=C(Nc1ccc(Nc2c3ccccc3nc3ccccc23)cc1)Nc1ccc([N+](=O)[O-])cc1 | inactive | 19.2 | inactive | 27.8 (≈ 12.5 µg/mL) | 26.8 | inactive | inactive | inactive | – | – | – | – |
| O=S(=O)(Nc1ccc(Nc2c3ccccc3nc3ccc(Cl)cc23)cc1)c1ccc(Cl)cc1 | inactive | 14.2 | inactive | 25.1 (≈ 12.4 µg/mL) | 12.4 | inactive | inactive | inactive | – | – | – | – |
| Cc1ccc(S(=O)(=O)Nc2ccc(Nc3c4ccccc4nc4ccc(Cl)cc34)cc2)cc1 | inactive | 38.5 | inactive | > 52.8 | 22.8 | inactive | inactive | inactive | – | – | – | – |
| Cc1ccc2nc3ccccc3c(Nc3ccc(NC(=S)Nc4ccccc4)cc3)c2c1 | inactive | 10.8 | inactive | 7.2 (≈ 3.13 µg/mL) | 6.3 | inactive | inactive | inactive | – | – | – | – |
| COc1cc(NS(C)(=O)=O)ccc1Nc1c2ccccc2nc2ccccc12 [AMSACRINE] | – | – | – | – | – | – | – | – | – | – | – | 10 |
| O=C(Nc1ccc(Cl)cc1)Nc1ccc(Nc2c3ccccc3nc3ccc(Cl)cc23)cc1 | inactive | 17.1 | inactive | 13.2 (≈ 6.25 µg/mL) | 11.8 | inactive | inactive | inactive | – | – | – | – |
| O=C(Nc1ccc(Nc2c3ccccc3nc3ccc(Cl)cc23)cc1)Nc1ccc([N+](=O)[O-])cc1 | inactive | 45.9 | inactive | 6.46 (≈ 3.13 µg/mL) | 7.3 | inactive | inactive | inactive | – | – | – | – |
| Cc1ccc2nc3ccccc3c(Nc3ccc(NS(=O)(=O)c4ccccc4)cc3)c2c1 | inactive | 39.6 | inactive | 28.4 (≈ 12.5 µg/mL) | 5.86 | inactive | inactive | inactive | – | – | – | – |
| Cc1ccc(NC(=O)Nc2ccc(Nc3c4ccccc4nc4ccc(C)cc34)cc2)cc1 | inactive | 43.1 | inactive | 57.8 (≈ 25 µg/mL) | 29.6 | inactive | inactive | inactive | – | – | – | – |
| Cc1ccc2nc3ccccc3c(Nc3ccc(NC(=O)Nc4ccc(Cl)cc4)cc3)c2c1 | inactive | 25.9 | inactive | 27.6 (≈ 12.5 µg/mL) | 11.4 | inactive | inactive | inactive | – | – | – | – |
| O=[N+]([O-])c1ccc(S(=O)(=O)Nc2ccc(Nc3c4ccccc4nc4ccc(Cl)cc34)cc2)cc1 | inactive | 30.4 | inactive | 24.8 (≈ 12.5 µg/mL) | 8.1 | inactive | inactive | inactive | – | – | – | – |
| Cc1ccc(NC(=S)Nc2ccc(Nc3c4ccccc4nc4ccc(Cl)cc34)cc2)cc1 | inactive | 25.5 | inactive | > 53.3 | 33.9 | inactive | inactive | inactive | – | – | – | – |
| Cc1ccc(NC(=O)Nc2ccc(Nc3c4ccccc4nc4ccc(Cl)cc34)cc2)cc1 | inactive | 29.2 | inactive | 13.8 (≈ 6.25 µg/mL) | 12.5 | inactive | inactive | inactive | – | – | – | – |
